Converted amounts (≈) assume the structure as drawn. The source made the active and inactive calls. The rule behind the calls is not given here.
Columns and labels:
[1] = Inhibition of His-tagged Mycobacterium tuberculosis DXR expressed in Escherichia coli BL21(DE3) using DXP as substrate assessed as oxidation of NADPH preincubated for 10 mins followed by NADPH and substrate addition by spectrophotometric analysis
In short: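 Activity was read spectrophotometrically at 37 °C as NADPH oxidation. Enzyme was preincubated with inhibitor for 10 min at 37 °C before substrate. Run in duplicate. IC50 came from nonlinear regression of dose-response plots.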

[2] = system: Mycobacterium tuberculosis; assay: Antitubercular activity against Mycobacterium tuberculosis H37Rv ATCC 27294 after 2 weeks; assay type: functional; details: H37Rv ATCC 27294, 336 h
In short: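 Mtb H37Rv was grown to OD 0.5 in 7H9 with 0.05% Tween-80, 0.2% glycerol and ADC, then diluted 1:1000. Inhibitors from 50 mg/mL DMSO stocks were serially 2-fold diluted (eight dilutions). Three independent measurements.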

[3] = system: Mycobacterium tuberculosis; assay: Inhibition of His-tagged Mycobacterium tuberculosis DXR expressed in Escherichia coli BL21(DE3) using DXP as substrate assessed as residual activity at 100 uM preincubated for 10 mins followed by NADPH and substrate addition by spectrophotometric analysis relative to control
In short: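 IMAC-purified His-tagged Mtb Dxr was tested with inhibitor at 100 μM, preincubated 10 min at 37 °C before substrate. NADPH oxidation was followed spectrophotometrically at 37 °C. Inhibition is relative. Duplicate assays.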

[4] = system: Mycobacterium tuberculosis; assay: Uncompetitive inhibition of His-tagged Mycobacterium tuberculosis DXR expressed in Escherichia coli BL21(DE3) using DXP as substrate at 5 to 50 uM by Lineweaver-Burk plot analysis in presence of 0.01 to 0.05 uM NADPH
[5] = system: Mycobacterium tuberculosis; assay: Competitive inhibition of His-tagged Mycobacterium tuberculosis DXR expressed in Escherichia coli BL21(DE3) using DXP as substrate at 5 to 50 uM by Lineweaver-Burk plot analysis in presence of NADPH
In short: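 For mode of inhibition versus DXP, purified His-tagged Mtb Dxr was run at 37 °C with NADPH fixed at 150 µM or 30 µM depending on inhibitor. Enzyme and inhibitor were preincubated 10 min at 37 °C before substrate. NADPH oxidation was followed spectrophotometrically. Duplicates were analysed by Lineweaver-Burk plots.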

[6] = system: Mycobacterium tuberculosis; assay: Noncompetitive inhibition of His-tagged Mycobacterium tuberculosis DXR expressed in Escherichia coli BL21(DE3) using DXP as substrate at 5 to 50 uM by Lineweaver-Burk plot analysis in presence of 0.01 to 0.05 uM NADPH

| SMILES | IC50 [1] [µM] | MIC99 [2] [µg/mL] | Activity [3] [%] | also measured |
| --- | --- | --- | --- | --- |
| CC(=O)N(CCCP(=O)(O)O)OCc1ccc(C(C)C)cc1 | 48.4 | – | – | – |
| CCOP(=O)(CCCN(O)C(=O)CCCc1ccccc1)OCC | – | 200 (≈ 560 µM) | – | – |
| O=CN(O)CCCP(=O)(O)O [FOSMIDOMYCIN] | – | > 500 | – | – |
| CC(=O)N(CCCP(=O)(O)O)OCCCc1ccccc1 | – | – | 77.5 | – |
| CC(=O)N(O)CCCP(=O)([O-])O.[Na+] | 2.39 | > 500 | – | inhibition [4]: Active; inhibition [5]: Active |
| O=C(CCCc1ccccc1)N(O)CCCP(=O)([O-])O.[Na+] | 17.8 | > 200 | – | inhibition [5]: Active; inhibition [6]: Active |
| CCOP(=O)(CCCN(O)C=O)OCC | – | 250 (≈ 1050 µM) | – | – |
| O=C(Cc1ccccc1)N(O)CCCP(=O)(O)O | 26.9 | – | – | – |
| CC(=O)N(CCCP(=O)(O)O)OCCc1ccccc1 | – | – | 81.5 | – |
| O=C(C1CCCCC1)N(O)CCCP(=O)(O)O | – | – | 80 | – |
| CC(=O)N(CCCP(=O)(O)O)OCC1CCCCC1 | – | – | 83.5 | – |

— ChEMBL document CHEMBL3132832, “Design of Potential Bisubstrate Inhibitors against Mycobacterium tuberculosis (Mtb) 1-Deoxy-D-Xylulose 5-Phosphate Reductoisomerase (Dxr)-Evidence of a Novel Binding Mode” (Medchemcomm, 2013)
